ChEMBL document CHEMBL4261537, “Synthesis and pharmacological evaluation of multi-functional homoisoflavonoid derivatives as potent inhibitors of monoamine oxidase B and cholinesterase for the treatment of Alzheimer's disease” (Medchemcomm, 2017)
pIC50: −log10 of the molar value.

Assays:
Acetylcholinesterase = Acetylcholinesterase (Electrophorus electricus, UniProt O42275); test: Inhibition of electric eel AChE using acetylthiocholine iodide as substrate preincubated for 5 mins followed by substrate addition measured at 1 to 3 mins time interval by Ellman's method
Cholinesterase = Cholinesterase (Equus caballus, UniProt P81908); test: Inhibition of equine serum BuChE using S-butyrylthiocholine iodide as substrate preincubated for 5 mins followed by substrate addition measured at 1 to 3 mins time interval by Ellman's method; format: ADME
[1] = target: T1, Amine oxidase [flavin-containing] A (Homo sapiens, UniProt P21397); test: Inhibition of recombinant human MAO-A assessed as reduction in H2O2 production at 100 uM using p-tyramine as substrate preincubated for 15 mins followed by substrate addition by Amplex red reagent based fluorescence assay
T1 sequence (P21397 whole entry): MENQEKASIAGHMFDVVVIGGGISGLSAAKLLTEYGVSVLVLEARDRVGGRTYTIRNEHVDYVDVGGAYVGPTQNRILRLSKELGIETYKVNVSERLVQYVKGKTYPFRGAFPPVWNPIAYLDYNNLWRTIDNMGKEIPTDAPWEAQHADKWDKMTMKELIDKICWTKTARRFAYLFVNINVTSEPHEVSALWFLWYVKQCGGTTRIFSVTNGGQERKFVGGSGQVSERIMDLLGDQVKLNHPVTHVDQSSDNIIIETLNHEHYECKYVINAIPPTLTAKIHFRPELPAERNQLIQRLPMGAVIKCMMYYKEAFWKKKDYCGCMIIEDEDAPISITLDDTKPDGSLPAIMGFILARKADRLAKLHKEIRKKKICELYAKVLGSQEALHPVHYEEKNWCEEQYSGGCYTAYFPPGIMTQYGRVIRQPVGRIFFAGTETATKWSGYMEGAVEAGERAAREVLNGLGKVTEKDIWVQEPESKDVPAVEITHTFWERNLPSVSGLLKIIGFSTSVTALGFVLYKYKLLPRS
Method in brief: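 Human MAO-A or MAO-B, each set to the same control reaction velocity. Preincubated with compound 15 min at 37°C in the dark, in sodium phosphate buffer with DMSO. Then 200 μM Amplex Red (final) added with 1 U/mL HRP and 1 mM p-tyramine. Resorufin fluorescence read at 37°C (ex 545/em 590 nm), background from enzyme-free wells subtracted. Run in triplicate, mean ± SD.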

[2] = Selectivity index, ratio of IC50 for equine serum BuChE to IC50 for electric eel AChE
[3] = target: T2, Amine oxidase [flavin-containing] B (Homo sapiens, UniProt P27338); test: Inhibition of recombinant human MAO-B assessed as reduction in H2O2 production using p-tyramine as substrate preincubated for 15 mins followed by substrate addition by Amplex red reagent based fluorescence assay
T2 sequence (P27338 whole entry): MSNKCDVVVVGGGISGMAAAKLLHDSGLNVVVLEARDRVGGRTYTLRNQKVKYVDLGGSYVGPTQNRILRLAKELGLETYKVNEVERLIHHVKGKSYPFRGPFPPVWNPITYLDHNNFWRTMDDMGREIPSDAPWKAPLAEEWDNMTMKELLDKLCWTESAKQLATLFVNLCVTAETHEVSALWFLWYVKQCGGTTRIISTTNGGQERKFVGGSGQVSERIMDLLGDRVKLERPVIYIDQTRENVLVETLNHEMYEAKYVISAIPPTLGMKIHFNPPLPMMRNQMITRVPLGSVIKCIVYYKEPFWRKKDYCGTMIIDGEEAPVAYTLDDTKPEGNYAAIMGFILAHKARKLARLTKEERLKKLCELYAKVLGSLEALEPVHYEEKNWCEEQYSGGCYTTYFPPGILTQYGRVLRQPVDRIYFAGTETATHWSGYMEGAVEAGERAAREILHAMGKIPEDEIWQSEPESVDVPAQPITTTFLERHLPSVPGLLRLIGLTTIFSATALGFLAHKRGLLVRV
Method in brief: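 Human MAO-A or MAO-B, each set to the same control reaction velocity. Preincubated with compound 15 min at 37°C in the dark, in sodium phosphate buffer with DMSO. Then 200 μM Amplex Red (final) added with 1 U/mL HRP and 1 mM p-tyramine. Run in triplicate, mean ± SD.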

Homo sapiens = species on record: Homo sapiens; test: Selectivity index, ratio of IC50 for recombinant human MAO-A to IC50 for recombinant human MAO-B
[4] = target: T1, Amine oxidase [flavin-containing] A; test: Inhibition of recombinant human MAO-A assessed as reduction in H2O2 production using p-tyramine as substrate preincubated for 15 mins followed by substrate addition by Amplex red reagent based fluorescence assay

Sequence of Cholinesterase (P81908 whole entry): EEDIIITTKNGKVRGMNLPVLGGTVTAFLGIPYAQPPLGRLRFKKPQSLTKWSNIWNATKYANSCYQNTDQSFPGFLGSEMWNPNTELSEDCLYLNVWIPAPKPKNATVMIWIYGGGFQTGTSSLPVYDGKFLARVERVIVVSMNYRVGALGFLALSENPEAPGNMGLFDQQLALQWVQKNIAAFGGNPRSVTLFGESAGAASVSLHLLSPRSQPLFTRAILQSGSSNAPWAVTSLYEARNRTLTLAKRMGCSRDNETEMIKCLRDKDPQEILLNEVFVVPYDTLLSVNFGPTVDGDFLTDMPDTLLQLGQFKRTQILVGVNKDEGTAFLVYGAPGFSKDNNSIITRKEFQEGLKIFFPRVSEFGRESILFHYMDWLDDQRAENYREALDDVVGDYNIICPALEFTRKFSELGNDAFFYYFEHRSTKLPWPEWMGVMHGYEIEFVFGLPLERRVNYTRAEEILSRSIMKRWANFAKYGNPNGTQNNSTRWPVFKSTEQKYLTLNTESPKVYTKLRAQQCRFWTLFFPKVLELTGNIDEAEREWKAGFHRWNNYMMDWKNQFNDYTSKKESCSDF
Sequence of Acetylcholinesterase (O42275 whole entry): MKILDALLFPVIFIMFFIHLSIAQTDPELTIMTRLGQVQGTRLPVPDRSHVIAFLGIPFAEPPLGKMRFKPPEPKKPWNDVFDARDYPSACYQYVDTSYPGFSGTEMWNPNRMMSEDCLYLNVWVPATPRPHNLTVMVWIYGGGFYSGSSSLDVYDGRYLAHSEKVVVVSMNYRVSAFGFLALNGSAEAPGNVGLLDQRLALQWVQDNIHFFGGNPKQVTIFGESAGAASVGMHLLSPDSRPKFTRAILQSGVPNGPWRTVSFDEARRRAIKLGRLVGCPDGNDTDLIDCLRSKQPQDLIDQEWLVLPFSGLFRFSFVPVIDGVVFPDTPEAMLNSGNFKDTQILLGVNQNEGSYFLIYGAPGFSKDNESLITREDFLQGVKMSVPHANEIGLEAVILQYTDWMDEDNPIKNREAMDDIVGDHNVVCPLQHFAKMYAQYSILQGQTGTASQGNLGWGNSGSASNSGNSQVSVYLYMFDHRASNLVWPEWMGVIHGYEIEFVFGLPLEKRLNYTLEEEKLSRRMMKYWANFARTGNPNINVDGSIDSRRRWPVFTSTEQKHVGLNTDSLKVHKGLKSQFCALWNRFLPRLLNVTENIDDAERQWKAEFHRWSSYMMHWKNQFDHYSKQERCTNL

Compound | pIC50 (Acetylcholinesterase) | pIC50 (Cholinesterase) | inhibition (INH) [1] | Ratio IC50 [2] | pIC50 [3] | Ratio IC50 (Homo sapiens) | pIC50 [4]
O=C1/C(=C/c2ccc(OCCN3CCN(Cc4ccccc4)CC3)cc2)COc2ccccc21 | 4.68 | 4.50 | Not Active | 1.5 | 4.01 | > 1.03 | 
CCN(CCCOc1ccc(/C=C2\COc3ccccc3C2=O)cc1)Cc1ccccc1 | 4.53 | 4.77 |  | 0.583 | 5.80 |  | 
CCN(CC)CCOc1ccccc1/C=C1\COc2ccccc2C1=O | 4.19 | 4.94 | Not Active | 0.176 | 4.36 | > 2.64 | 
CCN(CCCCCCOc1ccc(/C=C2\COc3ccccc3C2=O)cc1)Cc1ccccc1 | 4.77 | 4.40 | Not Active | 2.36 | < 4.00 | > 1 | 
CCN(CC)CCCOc1cccc(/C=C2\COc3ccccc3C2=O)c1 | 4.85 | 5.99 |  | 0.0732 | 4.74 | 3.55 | 4.19
CCN(CCOc1ccc(/C=C2\COc3ccccc3C2=O)cc1)Cc1ccccc1 | 5.89 | 4.31 | Not Active | 38.3 | 5.37 | > 23.3 | 
CN1CCN(CCCOc2ccc(/C=C3\COc4ccccc4C3=O)cc2)CC1 | 5.00 | 4.81 | Not Active | 1.53 | 4.64 | > 4.41 | 
CN(C)CCCCOc1ccc(/C=C2\COc3ccccc3C2=O)cc1 | 4.91 | 4.72 | Not Active | 1.54 | 6.12 | > 132 | 
CN(C)CCCCCCOc1ccc(/C=C2\COc3ccccc3C2=O)cc1 | 4.89 | 5.04 |  | 0.712 | 5.49 | 12.1 | 4.41
CN(C)CCOc1ccccc1/C=C1\COc2ccccc2C1=O | 4.19 | 5.00 | Not Active | 0.154 | < 4.00 | > 1 | 
CN1CCN(CCCCOc2ccc(/C=C3\COc4ccccc4C3=O)cc2)CC1 | 4.89 | 4.98 | Not Active | 0.799 | 4.79 | > 6.1 | 
CN1CCN(CCCCCCOc2ccc(/C=C3\COc4ccccc4C3=O)cc2)CC1 | 4.49 | 4.56 | Not Active | 0.843 | 5.20 | > 16.1 | 
CN(CCCOc1ccc(/C=C2\COc3ccccc3C2=O)cc1)Cc1ccccc1 | 4.28 | 4.71 | Not Active | 0.369 | 6.06 | > 114 | 
CCN(CC)CCCOc1ccc(/C=C2\COc3ccccc3C2=O)cc1 | 5.49 | 5.08 |  | 2.58 | 6.78 | 379 | 4.20
CN(CCOc1ccc(/C=C2\COc3ccccc3C2=O)cc1)Cc1ccccc1 | 4.71 | 4.38 | Not Active | 2.14 | 5.64 | > 43.8 | 
CN(C)CCCOc1ccccc1/C=C1\COc2ccccc2C1=O | 4.12 | 5.06 | Not Active | 0.116 | < 4.00 | > 1 | 
CN(C)CCCOc1ccc(/C=C2\COc3ccccc3C2=O)cc1 | 5.28 | 4.69 | Not Active | 3.9 | 7.36 | > 2280 | 
